RGS4 inh: RGS4 inhibitors, primary screen, cell-based, HEK293 M3R inducible RGS4, calcium flux | Fluo-4 calcium flux; stronger effect = higher value; triggered by carbachol at its EC20 | B-score at 10 µM | 0.45% of 310,000 active;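 active = B-score, a plate-corrected calcium signal, over three deviations above library mean, with baseline fluorescence within five deviations of library mean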;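 also: RGS4 expression induced by doxycycline in cells with stable M3 receptor; B-score is computed from the integrated fluorescence ratio over baseline after carbachol; higher B-score means a larger calcium signal and so more RGS4 inhibition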
Target sequence (P49798 whole entry, looked up): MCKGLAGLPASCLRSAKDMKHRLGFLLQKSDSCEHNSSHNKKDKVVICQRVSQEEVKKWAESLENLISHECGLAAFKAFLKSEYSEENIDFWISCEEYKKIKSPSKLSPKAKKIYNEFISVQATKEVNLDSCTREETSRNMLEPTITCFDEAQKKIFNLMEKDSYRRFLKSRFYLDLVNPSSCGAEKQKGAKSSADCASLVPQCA
RGS4 act: RGS4 potentiators or activators, primary screen, cell-based, HEK293 M3R inducible RGS4, calcium flux; B-score at 10 µM; 0.92% of 310,000 active; carbachol calcium flux Fluo4; stronger effect = lower value;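 active = B-score of the integrated calcium signal more than 4 SD below the library mean, with starting fluorescence not abnormally high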;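 also: negative B-score means reduced calcium response which marks RGS4 activation or potentiation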
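Material: M3R-expressing HEK293 line, RGS4 induced by doxycycline | Schedule: Overnight RGS4 induction, 30 min dye load 37 °C, 20 min compound RT | Measured by: Fluo4 fluorescence kinetic imaging of calcium | Read-out: Integrated calcium ratio converted to B score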
MrgX1 antag: antagonists of human MrgX1 receptor, primary screen, HEK293 cells, Fluo-4 calcium flux. Mas-related G-protein coupled receptor member X1 (Homo sapiens), Q96LB2. BAM8-22 antagonism; stronger effect = lower value. B-score at 10 µM. 1.3% of 310,000 active;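 active = calcium-response B-score plate-corrected more than 3 library SD below zero, starting fluorescence within 5 deviations, no agonist response on first addition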;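 also: peak minus trough fluorescence over baseline after final BAM8-22 challenge near maximal dose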
Target sequence (Q96LB2 whole entry, looked up): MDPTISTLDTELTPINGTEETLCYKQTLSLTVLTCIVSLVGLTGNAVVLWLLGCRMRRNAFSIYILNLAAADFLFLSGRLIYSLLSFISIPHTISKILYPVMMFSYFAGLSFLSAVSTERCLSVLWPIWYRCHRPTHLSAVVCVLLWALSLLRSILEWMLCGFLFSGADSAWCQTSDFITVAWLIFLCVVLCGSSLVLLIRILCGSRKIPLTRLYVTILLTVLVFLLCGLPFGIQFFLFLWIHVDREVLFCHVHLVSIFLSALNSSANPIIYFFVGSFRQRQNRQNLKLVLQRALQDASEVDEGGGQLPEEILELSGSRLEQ
MrgX1 agonist: agonists of human MrgX1 receptor, primary screen, HEK293 cells, Fluo-4 calcium flux. Mas-related G-protein coupled receptor member X1 (Homo sapiens), Q96LB2. Fluo-4 calcium fluorescence, agonist mode; stronger effect = higher value. B-score at 10 µM. 0.44% of 310,000 active. AID 588627, 2011;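 active = calcium response B-score plate-corrected fluorescence ratio at least 3 library SD, with starting fluorescence B-score inside 5 SD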
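Material – MrgX1-expressing HEK293 cells · Input – 15,000 cells seeded per well · Dosing – compound as first of three additions · Times – overnight seeding, then 1 h dark dye loading · Measured by – kinetic Fluo-4 NW fluorescence of intracellular calcium · Read-out – B-scored fluorescence response ratio · Benchmarks – positive and negative control wells on each plate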
MrgX1 PAM: positive allosteric modulators of MrgX1, primary screen, HEK293 cells, Fluo-4 calcium flux; B-score at 10 µM; FDSS; stronger effect = higher value; 0.63% of 310,000 active; AID 588675, 2011;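 active = plate-corrected calcium response at least 3 library SD above typical, normal starting fluorescence, not activating the receptor alone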;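 also: compound read alongside a low EC10 to EC30 dose of BAM8-22 agonist; peak minus trough fluorescence over baseline measured at the second addition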
MrgX1 ag confirm: MrgX1 receptor agonists, duplicate retest, confirmation, HEK293 cells, Fluo-4 calcium flux | shares compounds with MrgX1 agonist | Fluo-4 calcium fluorescence, FDSS | AID 602412, 2012 | 78% of 600 active | activation, % at 10 µM;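 active = calcium signal rise, corrected for plate position, at least 3 library SD high, with starting brightness within 5 such deviations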
HEK293 Ca flux: nonspecific calcium signal in parental HEK293, confirmation, counter-screen for MrgX1 antagonist project, parental HEK293 cells, Fluo-4 calcium flux; shares compounds with MrgX1 antag; Fluo-4 calcium fluorescence, FDSS; fluorescence ratio F(max-min)/F0 at 10 µM; 2% of 4,000 active; AID 624111, 2012;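 active = duplicate-averaged calcium fluorescence ratio at least three times the standard deviation of buffer wells, a nonspecific response in parental cells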
HEK293 Ca counter: calcium response in parental HEK293 cells, primary screen, counter-screen for MrgX1 allosteric activator project, cell-based, Fluo-4 calcium flux, duplicate; fluorescence ratio F(max-min)/F0 at 10 µM; Fluo-4 fluorescence ratio; stronger effect = higher value; shares compounds with MrgX1 antag; AID 624114, 2012; 0.4% of 4,000 active;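 active = calcium fluorescence ratio, averaged over duplicates, at least 3 SD of the buffer-well ratio, meaning a nonspecific response in receptor-free cells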;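 also: untransfected parental HEK293 lacking MrgX1 used as counterscreen for MrgX1 allosteric activators; fluorescence change taken during the second addition on a kinetic imager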
HEK293 Ca cntr2: calcium response in parental HEK293 cells, primary screen, counter-screen for MrgX1 agonist project, cell-based, Fluo-4 calcium flux, duplicate, agonist mode; shares compounds with MrgX1 antag; fluorescence ratio F(max-min)/F0 at 10 µM; 8.7% of 4,000 active; Fluo-4 calcium fluorescence (FDSS); stronger effect = higher value;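 active = calcium fluorescence ratio at least three times the spread of buffer wells, meaning a non-specific response in parental cells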
Active calls of the source: *; i = inactive; · = no result given. Most compounds without a hit are left out; they make up all but 3.5% or so of the library.

SMILES | RGS4 inh | RGS4 act | MrgX1 antag | MrgX1 agonist | MrgX1 PAM | MrgX1 ag confirm | HEK293 Ca flux | HEK293 Ca counter | HEK293 Ca cntr2
Cc1cc2c(cc1S(=O)(=O)Nc1cccc(F)c1)n(C)c(=O)c(=O)n2C | i | i | i | i | i | · | · | · | ·
Cc1ccc(OCCC(=O)OC(C)C(=O)Nc2ccc(Cl)cn2)cc1 (stereo unspecified) | i | i | i | i | i | · | · | · | ·
CC(C)(C)CN1CCN(Cc2cccnc2)CC1CCO (stereo unspecified) | i | i | i | i | i | · | · | · | ·
Cc1cc(C)cc(NC(=O)CN2CCC(NC(=O)c3ccccc3F)CC2)c1 | i | i | i | i | i | · | · | · | ·
Cc1onc(-c2c(Cl)cccc2Cl)c1C(=O)N1CCOCC1 | i | i | i | i | i | · | · | · | ·
c1ccc(CNc2ncnc3scc(-c4cccs4)c23)nc1 | i | i | i | 26.5* | i | 159.9%* | i | i | i
CC(C)Cc1csc(NC(=O)c2ccc(Cl)cc2)c1C(=O)O | i | i | i | 37* | i | 223.7%* | i | i | 51.7*
COc1ccccc1NC(=S)N(Cc1ccccc1)Cc1cccnc1 | i | i | i | i | i | · | · | · | ·
COc1ccc(S(=O)(=O)CC(=O)c2cc3cc(Br)ccc3oc2=O)cc1 | i | i | i | 70.3* | i | 325.9%* | i | i | 61.4*
Cc1[nH][nH]c(=O)c1C(c1ccc(-c2cccc(Cl)c2)o1)c1c(C)[nH][nH]c1=O | i | i | i | 29* | i | 198.2%* | i | i | 55.6*
Cc1cc(=O)[nH]c(SCC(=O)Nc2ccc(Br)cc2)c1C#N | i | i | i | 72.4* | i | 375.1%* | i | i | 83.5*
O=C(Nc1nnc(-c2ccc3c(c2)CCCC3)o1)c1ccccc1 | i | i | i | 27.5* | i | 140.0%* | i | i | 51.5*
COc1cccc(-c2nnc(NC(=O)c3cccc(F)c3)o2)c1 | i | i | i | 27.6* | i | 686.1%* | i | i | 107*
Cc1csc(NC(=O)c2cc(=O)[nH]c3ccc(S(=O)(=O)N4CCOCC4)cc23)n1 | i | i | i | 54.8* | i | 265.9%* | i | i | i
Cc1[nH]n(-c2ccc(Cl)cc2)c(=O)c1C(=O)c1ccccc1 | i | i | i | 40.4* | i | 82.4%* | i | i | i
COc1ccccc1C1C=C(c2ccc(C)cc2)Nc2nnnn21 (stereo unspecified) | i | i | i | i | i | · | · | · | ·
CN(C(=O)c1cc(S(=O)(=O)N2CCOCC2)cs1)c1ccccc1 | i | i | i | i | i | · | · | · | ·
COc1c(O)cnn(-c2ccccc2)c1=O | i | i | i | i | i | · | · | · | ·
COCC(=O)Nc1cc(Cl)ccc1C | i | i | i | i | i | · | · | · | ·
COc1ccc(N=Cc2c(O)c3ccccc3n2C(C)=O)cc1 | i | i | i | 61.6* | i | 583.2%* | i | i | 110*

Compound activity deposited in PubChem by Johns Hopkins Ion Channel Center.
